Data on five compounds can be found in ChEMBL document CHEMBL1134661, “N-Benzylpolyamines as vectors of boron and fluorine for cancer therapy and imaging: synthesis and biological evaluation” (J Med Chem, 2001).

Assay [1] deals with Nucleic Acid. Kind of assay: (§1) DNA binding affinity (conc to decrease the fluorescence of the ethidium bromide-DNA complex by 50%). It is filed as nucleic-acid assay, Bos taurus.
The test system of assay [2] is 3LL cell line. Kind of assay: accumulation of compound in 3LL cells was measured with DFMO by HPLC at 10 uM dose. It is filed as functional, Mus musculus. An outline of the steps: (§2)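 3LL cells exposed 24 h to derivative, BSH or BPA, with or without prior 24 h incubation with 5 mM DFMO; intracellular drug measured by ion-pair reversed-phase HPLC with o-phthalaldehyde fluorescence, or cellular boron by ICP-AES, per mg protein; mean ± SD; Student's t-test, p < 0.01.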

Assay [3] relates to 3LL cell line. Kind of assay: accumulation of compound in 3LL cells was measured without DFMO by HPLC at 10 uM dose. It counts as functional, Mus musculus. A digest of the protocol:
as §2

Assay [4] relates to 3LL cell line. Description: Effect on the growth of 3LL cells by DFMO pretreatment at 48 hr incubation. It counts as functional, cell-based. Particulars: Mus musculus. A digest of the protocol: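 3LL cells given 5 mM DFMO 24 h after seeding for a 24 h preincubation, then 48 h with spermidine or derivative; MTT readout; growth expressed relative to cells treated with DFMO only; mean ± SEM.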

In assay [5] the test system is 3LL cell line. Kind of assay: Effect on the growth of 3LL cells was evaluated using an MTT assay at 48 hour incubation. It counts as functional, cell-based. The settings on record: Mus musculus. On the technique in general: Tetrazolium dyes change colour on reduction, which living cells bring about.
The test system of assay [6] is 3LL cell line. Kind of assay: Effect on the growth of 3LL cells was evaluated using an MTT assay at 72 hour incubation. It is filed as functional, cell-based. The settings on record: Mus musculus.
Assay [7] concerns 3LL cell line. Description: spermine levels in 3LL cells after the treatment of 10 uM of Compound. It is filed as functional, cell-based. Particulars: Mus musculus. An outline of the steps: (§3)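 3LL cells incubated 24 h with derivative, some after 24 h pretreatment with 5 mM DFMO; perchloric acid extracts analyzed for putrescine, spermidine and spermine by ion-pair reversed-phase HPLC with o-phthalaldehyde post-column fluorescence, normalized to protein (Folin); mean ± SD.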

For assay [8], the system named is CHO. Description: Compound was tested for accumulation in CHO cells by HPLC at 50 uM dose. It counts as functional, Cricetulus griseus. An outline of the steps:
(§4)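 CHO or polyamine-transport-deficient CHO-MG cells (proline 2 µg/mL added for CHO-MG), RPMI 1640 with 10% FCS, 37 °C, 5% CO2; seeded at 5 × 10⁴ cells/mL, derivative added 24 h later for 24 h; trypsin/EDTA harvest, three PBS washes, sonication in 0.2 N perchloric acid; derivative measured by ion-pair reversed-phase HPLC with o-phthalaldehyde/N-acetylcysteine fluorescence; per mg protein (Folin); mean ± SD.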

Assay [9] has as its system 3LL cell line. Description: accumulation of compound in 3LL cells was measured with DFMO by HPLC at 50 uM dose. It is filed as functional, Mus musculus. An outline of the steps:
as §2

In assay [10] the test system is 3LL cell line. Kind of assay: accumulation of compound in 3LL cells was measured with DFMO by ICP-AES at 50 uM dose. It is filed as functional, Mus musculus. A digest of the protocol:
as §2

Assay [11] has as its system 3LL cell line. Description: accumulation of compound in 3LL cells was measured without DFMO by HPLC at 250 uM dose. It is filed as functional, Mus musculus. A digest of the protocol:
as §2

Assay [12] concerns 3LL cell line. Kind of assay: accumulation of compound in 3LL cells was measured without DFMO by HPLC at 50 uM dose. It is filed as functional, Mus musculus. An outline of the steps:
as §2

The test system of assay [13] is 3LL cell line. Description: accumulation of compound in 3LL cells was measured without DFMO by ICP-AES at 50 uM dose. It is filed as functional, Mus musculus. An outline of the steps: as §2
Assay [14] concerns 3LL cell line. Kind of assay: spermidine levels in 3LL cells after the treatment of 50 uM of Compound. It counts as functional, cell-based. The settings on record: Mus musculus. An outline of the steps: as §3
The subject of assay [15] is 3LL cell line. Description: spermine levels in 3LL cells after the treatment of 50 uM of Compound. It is filed as functional, cell-based. Particulars: Mus musculus. An outline of the steps: as §3
The test system of assay [16] is CHO. Kind of assay: Compound was tested for accumulation in CHO cells by HPLC at 250 uM dose. It is filed as functional, Cricetulus griseus. A digest of the protocol: as §4
The subject of assay [17] is CHO-MG. Kind of assay: Compound was tested for accumulation in CHO-MG cells by HPLC at 250 uM dose. It counts as functional, Cricetulus griseus. A digest of the protocol:
as §4

The target of assay [18] is Nucleic Acid. The assay is described as §1. It is filed as nucleic-acid assay.
A further assay concerns U-251. Description: Compound was tested for accumulation of (50 uM) boronated polyamines in human U251 glioblastoma cells. It counts as functional. An outline of the steps:
(§5)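 Rat C6, human U251 glioblastoma or murine B16 melanoma cells exposed 24 h to 50 µM boron-containing derivative, either directly or after 24 h preincubation with 5 mM DFMO; washed cells sonicated in 0.2 N perchloric acid, derivative quantified by ion-pair reversed-phase HPLC with o-phthalaldehyde fluorescence detection, normalized to protein; mean ± SD.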

The subject of assay [19] is 3LL cell line. Description: accumulation of compound in 3LL cells was measured with DFMO by HPLC at 250 uM dose. It is filed as functional, Mus musculus. An outline of the steps:
as §2

Assay [20] is described as follows: Compound was tested for accumulation of (50 uM) boronated polyamines in rat C6 glioblastoma cells. It counts as functional. An outline of the steps: as §5
The nature of assay [21]: Compound was tested for accumulation of (50 uM) boronated polyamines in murine B16 melanoma cells. It counts as functional. An outline of the steps: as §5
For assay [22], the system named is 3LL cell line. Description: accumulation of compound in 3LL cells was measured with DFMO by HPLC at 1 uM dose. It is filed as functional, Mus musculus. An outline of the steps: as §2
The subject of assay [23] is 3LL cell line. Description: accumulation of compound in 3LL cells was measured without DFMO by HPLC at 1 uM dose. It is filed as functional, Mus musculus. A digest of the protocol:
as §2

Assay [24] deals with 3LL cell line. Description: spermine levels in 3LL cells after the treatment of 1 uM of Compound. It is filed as functional, cell-based. The settings on record: Mus musculus. An outline of the steps:
as §3

For assay [25], the system named is CHO. Description: Compound was tested for accumulation in CHO cells by HPLC at 10 uM dose. It counts as functional, Cricetulus griseus. A digest of the protocol:
as §4

Assay [26] concerns CHO-MG. Kind of assay: Compound was tested for accumulation in CHO-MG cells by HPLC at 50 uM dose. It counts as functional, Cricetulus griseus. A digest of the protocol: as §4

Several values for one entry are separate records, joined by “and”; a condition that tells them apart may be missing. Identical values can stand only once. Where only a bound is given, the exact number is not on record here.

Take `NCCCCN` [PUTRESCINE]: the half-maximal inhibitory concentration (IC50) (in general, the point on the concentration scale where inhibition reaches its midpoint) on Nucleic Acid [1] was over 11000 µM.

In the case of `Cl.NCCCCNCCCNCc1ccccc1`, the Activity was 23.67 nM (mg of protein)-1 with 3LL cell line [2] and 9 nM (mg of protein)-1 in the assay with 3LL cell line [3]. Besides, the IC50 in the assay on 3LL cell line [4] is 11.9 µM; in the assay on 3LL cell line [5], 31 µM; in the assay with 3LL cell line [6] it was 9.3 µM; on Nucleic Acid [1], 107 µM. Besides, the Level (nM (mg of protein)-1) with 3LL cell line [7] worked out at 7.23. In addition, the Accumulation in the assay on CHO [8] was 17.58 nM (mg of protein)-1.

`CC1(C)COB(c2ccc(CN(CCCN)CCCCN)cc2)OC1.Cl`: the Activity in the assay with 3LL cell line [9] was 0.98 nM (mg of protein)-1; with 3LL cell line [10] it was 1.83 nM (mg of protein)-1; with 3LL cell line [11], 3.35 nM (mg of protein)-1; with 3LL cell line [12], 2.6 nmol/mg protein; in the assay on 3LL cell line [13], 3.46 nM (mg of protein)-1; with 3LL cell line [19] it was 2.55 nM (mg of protein)-1. Further, the IC50 in the assay on 3LL cell line [4] is over 10 µM; in the assay on 3LL cell line [5], over 1000 µM; with 3LL cell line [6] it was over 1000 µM; on Nucleic Acid [18], 102 µM. The results for the Level (nM (mg of protein)-1) in the assay on 3LL cell line [14] and in the assay on 3LL cell line [15] were 8.92 and 7.4, respectively. The Accumulation in the assay on CHO [16] is 5.05 nM (mg of protein)-1; in the assay on CHO-MG [17], 3.84 nM (mg of protein)-1; in the assay with U-251 it was 2.12 nM (mg of protein)-1 and 1.79 nM (mg of protein)-1; in [20] it was 2.92 nM (mg of protein)-1 and 2.5 nM (mg of protein)-1; in [21], 0.92 nM (mg of protein)-1 and 0.45 nM (mg of protein)-1.

Take `Cl.NCCCCNCCCNCc1ccc(F)cc1`: the Activity with 3LL cell line [22] is 12.19 nM (mg of protein)-1; in the assay on 3LL cell line [23], 5.51 nM (mg of protein)-1; with 3LL cell line [3], 12.87 nM (mg of protein)-1. Also, the IC50 was determined as 0.5 µM in the assay on 3LL cell line [4], 4.7 µM with 3LL cell line [5], 2.3 µM in the assay on 3LL cell line [6] and 341 µM at Nucleic Acid [1]. In the assay with 3LL cell line [24], this compound displayed a Level (nM (mg of protein)-1) of 8.25. For the same compound, in the assay on CHO [25], the Accumulation is 9.4 nM (mg of protein)-1.

With `Cl.NCCCCNCc1ccccc1`, the Activity with 3LL cell line [9] is given as 1.03 nM (mg of protein)-1; in the assay on 3LL cell line [12] it was 0.34 nmol/mg protein. For the same compound, the 50% inhibitory concentration (IC50) was over 50 µM in the assay on 3LL cell line [4], 993 µM in the assay with 3LL cell line [5], 604 µM in the assay with 3LL cell line [6] and 3110 µM at Nucleic Acid [1]. For the same compound, the figures for the Level (nM (mg of protein)-1) in the assay with 3LL cell line [14] and with 3LL cell line [15] were 0.89 and 5.79, respectively. In addition, the Accumulation in the assay with CHO [8] is reported as 0.4 nM (mg of protein)-1; in the assay on CHO-MG [26] it was 0.1 nM (mg of protein)-1.
